Experimental data published in paper PMC4111141 (Bioorganic & medicinal chemistry letters, 2014).

Molecular target: T1, Orco derived from Drosophila melanogaster (DmOrco) (Drosophila melanogaster, UniProt Q9VNB5)
T1 sequence (Q9VNB5 1-486): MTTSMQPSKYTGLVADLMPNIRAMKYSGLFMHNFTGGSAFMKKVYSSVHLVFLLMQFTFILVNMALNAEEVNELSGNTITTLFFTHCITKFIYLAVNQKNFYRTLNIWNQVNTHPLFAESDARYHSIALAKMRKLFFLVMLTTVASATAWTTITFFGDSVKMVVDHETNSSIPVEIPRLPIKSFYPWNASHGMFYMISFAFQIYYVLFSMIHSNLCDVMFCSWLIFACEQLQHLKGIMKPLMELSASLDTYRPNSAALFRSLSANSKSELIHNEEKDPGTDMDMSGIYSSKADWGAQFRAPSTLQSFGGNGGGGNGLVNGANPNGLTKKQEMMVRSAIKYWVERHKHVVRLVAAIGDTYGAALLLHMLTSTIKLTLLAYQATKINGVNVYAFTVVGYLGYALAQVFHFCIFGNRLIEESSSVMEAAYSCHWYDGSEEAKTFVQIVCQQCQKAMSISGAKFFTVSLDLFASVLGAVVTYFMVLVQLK
Assay: high-throughput calcium mobilization/imaging assay for Orco agonist activity
Format: cell-based
Conditions: HEK293 cells stably expressing DmOrco; for % VUAA1 efficacy: maximum agonism of the compound, normalized to the activity of VUAA1; for EC50: mean result of 4 experiments, LA = Low agonism, agonism only at the highest concentration tested, no EC50 could be calculated
Summary of the method: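 HEK293 cells stably expressing Drosophila melanogaster Orco, alone or in some cases with tuning OR subunits. Calcium mobilization/imaging read in high-throughput format across increasing test compound concentrations. EC50 and maximal agonism were taken from concentration-response curves. Maximal agonism was expressed as a percentage of reference agonist VUAA1 activity. Values are the mean of 4 experiments.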

CCc1ccc(NC(=O)CSc2nnc(-c3cccnc3)n2CC)cc1 [6a]
% VUAA1 efficacy: 100%
EC50: 35.1 µM
EC50 (listed as VUAA1): 35 µM

CCc1cccc(NC(=O)CSc2nnc(-c3cccnc3)n2CC)c1 [6b]
Orco agonist activity (in words): completely abrogated activity
% VUAA1 efficacy: No agonism

CCn1c(SCC(=O)Nc2ccc(Br)cc2)nnc1-c1cccnc1 [6j]
% VUAA1 efficacy: No agonism
